Data as given in ChEMBL document CHEMBL5390247, “Aryl azoles based scaffolds for disrupting tumor microenvironment” (Bioorg Med Chem, 2023).
Active and inactive are the calls of the source. No cut-off for these calls is given here.

How the values were obtained:
[1] = Toxicity against interferon gamma-stimulated human THP-1 monocyte cells co-cultured with human HT-29 cells assessed as reduction in cell viability at 100 uM incubated for 48 hrs by flow cytometry analysis; assay type: cell-based; details: thp-1, 48 h
In short: (§1)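 HT-29 cells at 10^5/well seeded and grown 24 h. Medium then replaced with medium containing IFN-γ (10 ng/ml), 5 × 10^5 THP-1 cells/well and compound at 100 µM; DMSO used as control. After 48 h, THP-1 cells collected from supernatant and cancer cells by trypsinisation. Both fixed in 4% paraformaldehyde and counted by flow cytometry relative to control.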

HT-29 [2] = assay: Antiproliferative activity against human HT-29 cells assessed as reduction in IL-6 secretion at 100 uM incubated for 48 hrs by ELISA assay; assay type: functional, cell-based
In short: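 HT-29 monocultures at 10^5 cells/well treated 48 h with compound at 100 µM in 500 µL growth medium. Media collected and secreted IL-6 measured with a human IL-6 ELISA kit.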

HT-29 [3] = assay: Antiproliferative activity against human HT-29 cells assessed as relative PD-L1 protein expression in membrane at 100 uM incubated for 48 hrs by flow cytometry analysis relative to control; assay type: functional
HT-29 [4] = assay: Antiproliferative activity against human HT-29 cells assessed as relative PD-L1 protein expression in whole cell at 100 uM incubated for 48 hrs by flow cytometry analysis relative to control; assay type: functional
HT-29 [5] = assay: Antiproliferative activity against human HT-29 cells assessed as relative c-Myc protein expression at 100 uM incubated for 48 hrs by flow cytometry analysis relative to control; assay type: functional
HT-29 [6] = assay: Antiproliferative activity against human HT-29 cells assessed as relative VEGFR-2 protein expression in membrane at 100 uM incubated for 48 hrs by flow cytometry analysis relative to control; assay type: functional
HT-29 [7] = assay: Antiproliferative activity against human HT-29 cells assessed as relative VEGFR-2 protein expression in whole cell at 100 uM incubated for 48 hrs by flow cytometry analysis relative to control; assay type: functional
HT-29 [8] = assay: Immunomodulatory activity in human HT-29 cells co-cultured with interferon gamma-stimulated THP-1 cells assessed as cell viability at 100 uM incubated for 48 hrs by flow cytometry analysis relative to control; assay type: functional; details: read-out: Activity; in short: as §1
HT-29 [9] = assay: Immunomodulatory activity in human HT-29 cells co-cultured with interferon gamma-stimulated THP-1 cells assessed as relative CD-47 protein expression in membrane at 100 uM incubated for 48 hrs by flow cytometry analysis relative to control; assay type: functional
HT-29 [10] = assay: Immunomodulatory activity in human HT-29 cells co-cultured with interferon gamma-stimulated THP-1 cells assessed as relative PD-L1 protein expression in membrane at 100 uM incubated for 48 hrs by flow cytometry analysis relative to control; assay type: functional
HT-29 [11] = assay: Immunomodulatory activity in human HT-29 cells co-cultured with interferon gamma-stimulated THP-1 cells assessed as IL-6 level at 100 uM incubated for 48 hrs by ELISA analysis (reference value: 192 +/- 16 pg/ml); assay type: functional
In short: (§2)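 HT-29 cells co-cultured with IFN-γ (10 ng/ml)-stimulated THP-1 cells and treated 48 h with compound at 100 µM. Culture media collected and IL-6 measured by human IL-6 ELISA, in pg/mL and as % of control. Mean of three experiments.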

HT-29 [12] = assay: Immunomodulatory activity in human HT-29 cells co-cultured with interferon gamma-stimulated THP-1 cells assessed as relative IL-6 level at 100 uM incubated for 48 hrs by ELISA analysis relative to control; assay type: functional; in short: as §2
HMEC-1 [13] = assay: Antiangiogenic activity in HMEC-1 cells assessed as inhibition of endothelial microtubes formation at 100 uM incubated for 24 hrs by matrigel based imaging analysis; assay type: functional, cell-based; details: Homo sapiens
In short: (§3)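 HMEC-1 cells at 2 × 10^4 cells/well seeded on Matrigel (10 mg/mL, gelled 30 min at 37 °C) in EGM-2MV medium with SingleQuots, allowed to attach 30 min at 37 °C. Compounds then added in medium; after 24 h at 37 °C, microtube formation/destruction evaluated from pictures.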

HMEC-1 [14] = assay: Antiangiogenic activity in HMEC-1 cells assessed as inhibition of endothelial microtubes formation at <75 uM incubated for 24 hrs by matrigel based imaging analysis; assay type: functional, cell-based; details: Homo sapiens; in short: as §3
HEK293 [15] = assay: Anti-vasculogenic activity against HEK293 cells assessed as disruption of tube-like structures at 100 uM incubated for 24 hrs by Matrigel based imaging analysis; assay type: functional, cell-based; details: Homo sapiens
In short: (§4)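 HEK-293 cells seeded at 5 × 10^4 cells/well on Matrigel (pre-incubated with medium 24 h at 37 °C), grown 24 h at 37 °C until tube-like structures form; compounds then added in medium and incubated a further 24 h at 37 °C. Disruption of preformed tube-like structures assessed by imaging.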

HEK293 [16] = assay: Anti-vasculogenic activity against HEK293 cells assessed as disruption of tube-like structures at <75 uM incubated for 24 hrs by Matrigel based imaging analysis; assay type: functional, cell-based; details: Homo sapiens; in short: as §4
HT-29 [17] = assay: Immunomodulatory activity in human HT-29 cells co-cultured with interferon gamma-stimulated THP-1 cells assessed as reduction in IL-6 level at 100 uM incubated for 48 hrs by ELISA analysis relative to control; assay type: functional; set-up: scale not given: the % may be the effect or the level left; in short: as §2
HT-29 [18] = assay: Antiproliferative activity against human HT-29 cells assessed as reduction in cell viability incubated for 48 hrs by MTT assay; assay type: functional, cell-based; details: HT-29, 48 h
In short: (§5)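 MTT dye-reduction assay. Cells at 5 × 10^3/well in DMEM with 10% FBS, treated with serial dilutions of compound (DMSO stocks) for 2 days at 37 °C, 5% CO2. MTT added for a further 3 h, formazan dissolved in DMSO, absorbance read at 550 nm. Viability expressed as % of untreated cells; IC50 determined graphically from three independent experiments.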

A549 = assay: Antiproliferative activity against human A549 cells assessed as reduction in cell viability incubated for 48 hrs by MTT assay; assay type: functional, cell-based; details: A549, 48 h; in short: as §5
MCF7 = assay: Antiproliferative activity against human MCF7 cells assessed as reduction in cell viability incubated for 48 hrs by MTT assay; assay type: functional, cell-based; details: MCF7, 48 h; in short: as §5
[19] = Cytotoxicity against HEK293 cells assessed as reduction in cell viability incubated for 48 hrs by MTT assay; assay type: toxicity, cell-based; details: human; in short: as §5
HT-29 [20] = assay: Immunomodulatory activity in human HT-29 cells co-cultured with interferon gamma-stimulated THP-1 cells assessed as inhibition of cell growth at 100 uM incubated for 48 hrs by flow cytometry analysis relative to control; assay type: functional; in short: as §1
HT-29 [21] = assay: Immunomodulatory activity in human HT-29 cells co-cultured with interferon gamma-stimulated THP-1 cells assessed as inhibition of CD-47 protein expression at 100 uM incubated for 48 hrs by flow cytometry analysis relative to control; assay type: functional
HT-29 [22] = assay: Immunomodulatory activity in human HT-29 cells co-cultured with interferon gamma-stimulated THP-1 cells assessed as inhibition of PD-L1 protein expression in cell surface at 100 uM incubated for 48 hrs by flow cytometry analysis relative to control; assay type: functional
HT-29 [23] = assay: Immunomodulatory activity in human HT-29 cells co-cultured with interferon gamma-stimulated THP-1 cells assessed as inhibition of IL-6 secretion at 100 uM incubated for 48 hrs by ELISA analysis relative to control; assay type: functional; in short: as §2

SMILES	Activity [1]	Activity (HT-29 [2])	Activity (HT-29 [3])	Activity (HT-29 [4])	Activity (HT-29 [5])	Activity (HT-29 [6])	Activity (HT-29 [7])	viability at 100 µM (HT-29 [8])	Activity (HT-29 [9])	Activity (HT-29 [10])	Activity (HT-29 [11])	Activity (HT-29 [12])	Activity (HMEC-1 [13])	Activity (HMEC-1 [14])	Activity (HEK293 [15])	Activity (HEK293 [16])	Activity (HT-29 [17])	IC50 (HT-29 [18])	IC50 (A549)	inhibition at 100 µM (HT-29 [20])	other results
Nc1cccc(-c2nnn(Cc3ccccc3Cl)n2)c1	Non-Toxic	inactive	95%	>100%	>100%	96%	92%	61%	86%	93%	6 pg/mL	3%	Active	inactive	Active	inactive	>95%	–	–	–	–
Nc1cccc(-c2nnn(Cc3ccc(Br)cc3)n2)c1	Non-Toxic	inactive	92%	>100%	76%	>100%	>100%	6%	60%	70%	5 pg/mL	3%	Active	inactive	Active	inactive	>95%	> 100 µM	> 100 µM	> 90%	IC50 (MCF7): 44 µM; IC50 at 48 h [19]: > 100 µM; inhibition at 100 µM (HT-29 [21]): > 30%; inhibition at 100 µM (HT-29 [22]): 70%
Nc1cccc(-c2nnn(Cc3cccc(Br)c3)n2)c1	Non-Toxic	–	66%	>100%	83%	>100%	>100%	19%	–	64%	–	–	Active	inactive	Active	inactive	–	–	–	> 70%	inhibition at 100 µM (HT-29 [21]): > 30%; inhibition at 100 µM (HT-29 [22]): 70%
Nc1cccc(-c2nnn(Cc3ccc(Cl)cc3)n2)c1	Non-Toxic	inactive	>100%	99%	80%	>100%	96%	22%	93%	114%	11 pg/mL	6%	Active	inactive	Active	inactive	94%	72 µM	> 100 µM	> 70%	IC50 (MCF7): > 100 µM; IC50 at 48 h [19]: 91 µM
Nc1cccc(-c2nnn(Cc3cccc(Cl)c3)n2)c1	Non-Toxic	inactive	>100%	97%	76%	97%	99%	48%	95%	94%	6 pg/mL	3%	Active	inactive	Active	inactive	>95%	81 µM	> 100 µM	–	IC50 (MCF7): 88 µM; IC50 at 48 h [19]: > 100 µM
Nc1cccc(-c2cn(Cc3cccc(Cl)c3)nn2)c1	Non-Toxic	inactive	–	–	–	–	–	8%	96%	122%	38 pg/mL	20%	–	–	–	–	–	–	–	> 90%	inhibition at 100 µM (HT-29 [23]): > 80%
Nc1cccc(-c2cn(Cc3ccccc3Cl)nn2)c1	Non-Toxic	inactive	–	–	–	–	–	51%	91%	116%	12 pg/mL	6%	–	–	–	–	–	–	–	–	inhibition at 100 µM (HT-29 [23]): > 80%
Nc1cccc(-c2nnn(Cc3ccccc3Br)n2)c1	Non-Toxic	–	64%	>100%	90%	>100%	92%	23%	–	65%	–	–	Active	inactive	Active	inactive	–	–	–	> 70%	inhibition at 100 µM (HT-29 [21]): > 30%; inhibition at 100 µM (HT-29 [22]): 70%
